# Laboratory results taken from ChEMBL document CHEMBL1123477, “Phenethyl ester derivative analogues of the C-terminal tetrapeptide of gastrin as potent gastrin antagonists” (J Med Chem, 1986).
# Calls of active or inactive are those of the source. The rule behind the calls is not given here. Where a SMILES comes first, the peptide text is derived from it. The star is where a group is joined. Boc = CC(C)(C)OC(=O)*
# Assays:
# Rattus norvegicus [1] = assay: Compound was evaluated for the antagonist activity (ED50) against gastrin-induced acid secretion in the anesthetized rat.; type: functional
# Outline: (§1)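 Urethane-anaesthetized rats (ip) with the stomach continuously perfused at 30 °C with propionate-succinate solution. Cumulative pH was recorded over time as the index of acid secretion. Compound in alkaline aqueous solution was given as an iv bolus together with (Leu15)-human gastrin I, usually 80 pmol. H+ output, taken from the stimulated minus basal trace, was expressed as % inhibition relative to gastrin alone.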
# [2] = Compound was evaluated for the inhibition of [125 I](Nle12)HG-13 binding to isolated gastric mucosa cells.; parameters: species or system Oryctolagus cuniculus; conditions: in the assay text read “(Nle11)” for “(Nle12)”
# Outline: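 Dispersed rabbit fundic mucosal cells (collagenase/EDTA digestion, mixed population with about 45% parietal cells) were incubated in Hepes-buffered Earle's medium with 0.2% BSA, pH 7.4. Incubation was 30 min at 37 °C with 20 pM mono-iodinated (Nle11)-HG-13 (chloramine T labelling) plus varied peptide concentrations. Nonsaturable binding was defined with 1 × 10^-6 M unlabeled (Nle11)-HG-13.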
# Rattus norvegicus [3] = assay: Compound was evaluated for the antagonist activity (ED50) against gastrin-induced acid secretion in the anesthetized rat; Inactive; type: functional, organism-based; outline: as §1
SMILES,ED50 (Rattus norvegicus [1]) [mg/kg],IC50 [2] [nM],ED50 (Rattus norvegicus [3])
CC(C)C[C@H](NC(=O)[C@H](Cc1c[nH]c2ccccc12)NC(=O)OC(C)(C)C)C(=O)N[C@@H](CC(=O)O)C(=O)OCCc1ccccc1,0.1,750,
CC(C)C[C@H](NC[C@H](Cc1c[nH]c2ccccc12)NC(=O)OC(C)(C)C)C(=O)N[C@@H](CC(=O)O)C(=O)OCCc1ccc(F)cc1,0.1,,
CC(C)C[C@H](NC(=O)[C@H](Cc1c[nH]c2ccccc12)NC(=O)OC(C)(C)C)C(=O)N[C@@H](CC(=O)O)C(=O)OCCc1ccc(F)cc1,0.08,,
CC(C)C[C@H](NC(=O)[C@@H](Cc1c[nH]c2ccccc12)NC(=O)CCNC(=O)OC(C)(C)C)C(=O)N[C@H](CC(=O)O)C(=O)NC(Cc1ccccc1)C(N)=O (some centres not stated),,50,
CC(C)C[C@H](NC(=O)[C@H](Cc1c[nH]c2ccccc12)NC(=O)OC(C)(C)C)C(=O)N[C@@H](CC(=O)O)C(=O)OCCc1cccc(C(F)(F)F)c1,> 1,,
CC(C)C[C@H](NC(=O)[C@@H](Cc1c[nH]c2ccccc12)NC(=O)OC(C)(C)C)C(=O)N[C@@H](CC(=O)O)C(=O)OCCc1ccccc1,0.8,,
CC(C)C[C@H](NC(=O)[C@H](Cc1c[nH]c2ccccc12)NC(=O)CCNC(=O)OC(C)(C)C)C(=O)N[C@@H](CC(=O)O)C(=O)OCCc1ccc(F)cc1,0.02,,
CC(C)C[C@H](NC(=O)[C@H](Cc1c[nH]c2ccccc12)NC(=O)OC(C)(C)C)C(=O)N[C@@H](CC(=O)O)C(=O)OCCc1ccccc1C(F)(F)F,1.5,,
CC(C)C[C@H](NC(=O)[C@H](Cc1c[nH]c2ccccc12)NC(=O)OC(C)(C)C)C(=O)N[C@@H](CC(=O)O)C(=O)N[C@@H](Cc1ccccc1)C(N)=O (Boc-WLDF-NH2),,500,
CC(C)C[C@@H](NC(=O)[C@H](Cc1c[nH]c2ccccc12)NC(=O)OC(C)(C)C)C(=O)N[C@H](CC(=O)OCCc1ccc(F)cc1)C(=O)O,,,inactive
CC(C)C[C@H](NC(=O)[C@H](Cc1c[nH]c2ccccc12)NC(=O)OC(C)(C)C)C(=O)N[C@@H](CC(=O)O)C(=O)OCCc1ccccc1F,0.1,,
CC(C)C[C@H](NC(=O)[C@H](Cc1c[nH]c2ccccc12)NC(=O)CCNC(=O)OC(C)(C)C)C(=O)N[C@H](CC(=O)O)C(=O)OCCc1ccccc1,0.08,,
CC(C)C[C@H](NC(=O)[C@@H](Cc1c[nH]c2ccccc12)NC(=O)CCNC(=O)OC(C)(C)C)C(=O)N[C@H](CC(=O)O)C(=O)OCCc1ccccc1,0.04,75,
CC(C)C[C@H](NC[C@H](Cc1c[nH]c2ccccc12)NC(=O)OC(C)(C)C)C(=O)N[C@@H](CC(=O)O)C(=O)OCCc1ccccc1,1,,
CC(C)C[C@H](NC(=O)OC(C)(C)C)C(=O)N[C@@H](CC(=O)O)C(=O)OCCc1ccccc1,,,inactive
